We go through four molecules from ChEMBL document CHEMBL1123648, “Synthesis, chemical reactivity, and antileukemic activity of 5-substituted 6,7-bis(hydroxymethyl)pyrrolo[1,2-c]thiazole biscarbamates and the corresponding sulfoxides and sulfones” (1987).

Assay [1] is described as follows: Antileukemic activity against Murine P388 lymphocytic leukemia, body weight difference of the test animals compared to control group A animals at a dose of 25 mg/kg. It counts as functional, Mus musculus. Also on record: unit not given here. The method, boiled down: (§1)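 CD2F1 mice implanted intraperitoneally with ascitic fluid carrying ca. 1×10^6 P388 cells, under the NCI protocol. Dosing was intraperitoneal, starting 24 h after inoculation, then every 24 h for five doses in total. The body weight difference of treated mice is taken against untreated controls. Toxicity day survivors are the mice alive at day five out of those tested.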

Assay [2] can be described thus: Antileukemic activity against Murine P388 lymphocytic leukemia, body weight difference of the test animals compared to control group A animals at a dose of 400 mg/kg. It counts as functional, Mus musculus. The method, boiled down: as §1
A short description of assay [3]: Percent increase in life span of test animals compared to untreated tumor-bearing control group A animals at a dose of 50 mg/kg. In kind it is functional. The conditions noted are these: Mus musculus.
The nature of assay [4]: Toxicity day survivors expressed as number of animals that survived to day five/ number of test animals under control group A at a dose of 400 mg/kg; 6 survived out of 6. It counts as functional, Mus musculus.
Assay [5] in a line: Percent increase in life span of test animals compared to untreated tumor-bearing control group A animals at a dose of 400 mg/kg. In kind it is functional. The following applies: Mus musculus.
The nature of assay [6]: Toxicity day survivors expressed as number of animals that survived to day five/ number of test animals under control group A at a dose of 50 mg/kg; 6 survived out of 6. It counts as functional, Mus musculus.
A short description of assay [7]: Antileukemic activity against Murine P388 lymphocytic leukemia, body weight difference of the test animals compared to control group A animals at a dose of 200 mg/kg. In kind it is functional, Mus musculus. The method, boiled down:
as §1

A short description of assay [8]: Antileukemic activity against Murine P388 lymphocytic leukemia, body weight difference of the test animals compared to control group A animals at a dose of 100 mg/kg. On the set-up: unit not given here. It counts as functional, Mus musculus. The method, boiled down: as §1
The nature of assay [9]: Toxicity day survivors expressed as number of animals that survived to day five/ number of test animals under control group A at a dose of 100 mg/kg; 6 survived out of 6. In kind it is functional, Mus musculus.
Assay [10] can be described thus: Percent increase in life span of test animals compared to untreated tumor-bearing control group A animals at a dose of 25 mg/kg. It counts as functional. The conditions noted are these: Mus musculus.
A short description of assay [11]: Percent increase in life span of test animals compared to untreated tumor-bearing control group A animals at a dose of 200 mg/kg. In kind it is functional. The following applies: Mus musculus.
A short description of assay [12]: Toxicity day survivors expressed as number of animals that survived to day five/ number of test animals under control group A at a dose of 200 mg/kg; 6 survived out of 6. It counts as functional, Mus musculus.
Assay [13] is described as follows: Toxicity day survivors expressed as number of animals that survived to day five/ number of test animals under control group A at a dose of 25 mg/kg; 6 survived out of 6. In kind it is functional, Mus musculus.
Assay [14] can be described thus: Antileukemic activity against Murine P388 lymphocytic leukemia, body weight difference of the test animals compared to control group A animals at a dose of 50 mg/kg. Also on record: unit not given here. It counts as functional, Mus musculus. An outline of the steps: as §1
A short description of assay [15]: Percent increase in life span of test animals compared to untreated tumor-bearing control group A animals at a dose of 100 mg/kg. It counts as functional. The following applies: Mus musculus.
Assay [16] relates to P388. Nature of the assay: Log cell population relative to cell population at the beginning of treatment compared to control group A at a dose of 100 mg/kg. It counts as functional, Mus musculus.
Assay [17] is described as follows: Toxicity day survivors expressed as number of animals that survived to day five/ number of test animals under control group A at a dose of 400 mg/kg; 3 survived out of 6. It counts as functional, Mus musculus.
Assay [18] deals with P388. Description: Log cell population relative to cell population at the beginning of treatment compared to control group A at a dose of 200 mg/kg. It counts as functional, Mus musculus.
Assay [19] relates to P388. Nature of the assay: Log cell population relative to cell population at the beginning of treatment compared to control group A at a dose of 50 mg/kg. In kind it is functional, Mus musculus.
The subject of assay [20] is P388. Nature of the assay: Log cell population relative to cell population at the beginning of treatment compared to control group A at a dose of 25 mg/kg. It counts as functional, Mus musculus.
Assay [21] deals with P388. Description: Log cell population relative to cell population at the beginning of treatment compared to control group A at a dose of 6.25 mg/kg. In kind it is functional, Mus musculus.
The nature of assay [22]: Antileukemic activity against Murine P388 lymphocytic leukemia, body weight difference of the test animals compared to control group A animals at a dose of 12.5 mg/kg. It counts as functional, Mus musculus. The method, boiled down:
as §1

The nature of assay [23]: Toxicity day survivors expressed as number of animals that survived to day five/ number of test animals under control group A at a dose of 100 mg/kg; 3 survived out of 6. In kind it is functional, Mus musculus.
The nature of assay [24]: Toxicity day survivors expressed as number of animals that survived to day five/ number of test animals under control group A at a dose of 50 mg/kg; 5 survived out of 6. It counts as functional, Mus musculus.
Assay [25] can be described thus: Toxicity day survivors expressed as number of animals that survived to day five/ number of test animals under control group A at a dose of 6.25 mg/kg. In kind it is functional, Mus musculus.
The nature of assay [26]: Percent increase in life span of test animals compared to untreated tumor-bearing control group A animals at a dose of 6.25 mg/kg. In kind it is functional. The conditions noted are these: Mus musculus.
Assay [27] in a line: Toxicity day survivors expressed as number of animals that survived to day five/ number of test animals under control group A at a dose of 12.5 mg/kg; 6 survived out of 6. It counts as functional, Mus musculus.
Assay [28] can be described thus: Antileukemic activity against Murine P388 lymphocytic leukemia, body weight difference of the test animals compared to control group A animals at a dose of 6.25 mg/kg. It counts as functional, Mus musculus. The method, boiled down: as §1
The nature of assay [29]: Percent increase in life span of test animals compared to untreated tumor-bearing control group A animals at a dose of 12.5 mg/kg. It counts as functional. The following applies: Mus musculus.
In assay [30] the test system is P388. Nature of the assay: Log cell population relative to cell population at the beginning of treatment compared to control group A at a dose of 12.5 mg/kg. In kind it is functional, Mus musculus.
Assay [31] is described as follows: Antileukemic activity against Murine P388 lymphocytic leukemia and toxicity day survivors expressed as number of animals that survived to day five/ number of test animals under control group C at a dose of 50 mg/kg; 6 survived out of 6. It counts as functional, Mus musculus.
A short description of assay [32]: Antileukemic activity against Murine P388 lymphocytic leukemia, body weight difference of the test animals compared to control group C animals at a dose of 50 mg/kg. It counts as functional, Mus musculus. On the set-up: unit not given here. The method, boiled down:
as §1

Assay [33] is described as follows: Antileukemic activity against Murine P388 lymphocytic leukemia, body weight difference of the test animals compared to control group C animals at a dose of 200 mg/kg. In kind it is functional, Mus musculus. The method, boiled down:
as §1

Assay [34] can be described thus: Percent increase in life span of test animals compared to untreated tumor-bearing control group C animals at a dose of 25 mg/kg. The following applies: Mus musculus. In kind it is functional.
For assay [35], the system named is P388. Nature of the assay: Log cell population relative to cell population at the beginning of treatment compared to control group C at a dose of 25 mg/kg. In kind it is functional, Mus musculus.
Assay [36] in a line: Toxicity day survivors expressed as number of animals that survived to day five/ number of test animals under control group C at a dose of 100 mg/kg; 6 survived out of 6. In kind it is functional, Mus musculus.
Assay [37] in a line: Antileukemic activity against Murine P388 lymphocytic leukemia, body weight difference of the test animals compared to control group C animals at a dose of 25 mg/kg. It counts as functional, Mus musculus. The method, boiled down:
as §1

Assay [38] in a line: Percent increase in life span of test animals compared to untreated tumor-bearing control group C animals at a dose of 50 mg/kg. In kind it is functional. The conditions noted are these: Mus musculus.
Assay [39] concerns P388. Nature of the assay: Log cell population relative to cell population at the beginning of treatment compared to control group C at a dose of 100 mg/kg. It counts as functional, Mus musculus.
Assay [40] relates to P388. Nature of the assay: Log cell population relative to cell population at the beginning of treatment compared to control group C at a dose of 50 mg/kg. In kind it is functional, Mus musculus.
The nature of assay [41]: Percent increase in life span of test animals compared to untreated tumor-bearing control group C animals at a dose of 100 mg/kg. The following applies: Mus musculus. It counts as functional.
Assay [42] in a line: Antileukemic activity against Murine P388 lymphocytic leukemia, body weight difference of the test animals compared to control group C animals at a dose of 100 mg/kg. It counts as functional, Mus musculus. On the set-up: unit not given here. An outline of the steps:
as §1

The nature of assay [43]: Toxicity day survivors expressed as number of animals that survived to day five/ number of test animals under control group C at a dose of 25 mg/kg; 6 survived out of 6. It counts as functional, Mus musculus.
Assay [44] is described as follows: Toxicity day survivors expressed as number of animals that survived to day five/ number of test animals under control group C at a dose of 200 mg/kg; 6 survived out of 6. In kind it is functional, Mus musculus.

Consider `CC(C)NC(=O)OCc1c(COC(=O)NC(C)C)c(-c2ccc(Cl)c(Cl)c2)n2c1CSC2`, for which the BWD is on record as -1.3 in assay [1]; -1.3 in [2]; -1.7 in assay [7]; -0.9 in assay [8]; -1.3 in [14]. Also, in [3], the ILS at 50 mg/kg was -12%. For the same molecule, the TDS in assay [4], in assay [6], in assay [9], in assay [12] and in assay [13] was 6 in each case. In assay [5], the ILS at 400 mg/kg is -11%. For the same molecule, in assay [10], the ILS at 25 mg/kg was -9%. For the same molecule, the ILS at 200 mg/kg in assay [11] is -12%. For the same molecule, in [15], the ILS at 100 mg/kg is -13%.

With `Cc1c(COC(=O)NC(C)C)c(COC(=O)NC(C)C)c2n1C[S+]([O-])C2` (stereo not given), the BWD is reported as -4.5 in assay [2], -2.6 in assay [7], -0.1 in assay [8] and -0.6 in [14]. Besides, in assay [3], the ILS at 50 mg/kg came out at 26%. Also, the TDS in assay [6] is reported as 6; in [9], 6; in assay [17] it was 3; in assay [12], 6. For the same molecule, the figures for the KE in the assay with P388 [16], in the assay with P388 [18] and in the assay with P388 [19] were -0.08, 3.94 and -0.69, respectively. Moreover, in assay [11], the ILS at 200 mg/kg amounted to 76%. Also, the ILS at 100 mg/kg in assay [15] was found to be 32%.

As for `Cc1c(COC(=O)NC(C)C)c(COC(=O)NC(C)C)c2n1CSC2`, the BWD in [1] is listed as 1.9; in [22] it was -1.9; in [8], -4.9; in assay [28] it was -1.3; in assay [14], -3.5. In addition, the KE was determined as 2.61 in the assay on P388 [20], 1.27 with P388 [21] and 0.4 with P388 [30]. Besides, the TDS in assay [23] came out at 3; in [24], 5; in assay [25], 6; in assay [27], 6; in assay [12], 0; in assay [13] it was 6. Further, the ILS at 6.25 mg/kg in assay [26] is 54%. Besides, in [29], the ILS at 12.5 mg/kg turned out to be 42%. Besides, the ILS at 25 mg/kg in [10] worked out at 73%.

As for `CNC(=O)OCc1c(COC(=O)NC)c2n(c1C)CS(=O)(=O)C2`, the TDS in [31], in assay [36], in assay [43] and in assay [44] was 6 throughout. For the same molecule, the BWD in assay [32] is 0.6; in [33], -2.1; in [37], 0.3; in assay [42] it was -2.5. In addition, the ILS at 25 mg/kg in [34] turned out to be 22%. In addition, the KE is -0.05 with P388 [35], 0.33 with P388 [39] and 0.03 in the assay with P388 [40]. In [38], the ILS at 50 mg/kg came out at 40%. The ILS at 100 mg/kg in assay [41] stood at 104%.
